Measured values: ChEMBL document CHEMBL4145582, “Cytotoxic and Antibacterial Eremophilane Sesquiterpenes from the Marine-Derived Fungus Cochliobolus lunatus SCSIO41401” (J Nat Prod, 2018)
Values after ≈ are worked out from the molar mass of the structure shown.

How the values were obtained:
ACHN = assay: Cytotoxicity against human ACHN cells after 72 hrs by CCK8 assay; format: functional, cell-based
Summary of the method: (§1)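 Renal cancer lines ACHN, 786-O and OS-RC-2; cell viability read by CCK-8 assay, with sorafenib as positive control.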

786-0 = assay: Cytotoxicity against human 786-O cells after 72 hrs by CCK8 assay; format: functional, cell-based; details: 786-0, 72 h; summary of the method: as §1
OS-RC-2 = assay: Cytotoxicity against human OS-RC2 cells after 72 hrs by CCK8 assay; format: functional, cell-based; details: OS-RC-2, 72 h; summary of the method: as §1
HepG2 = assay: Cytotoxicity against human HepG2 cells after 6 days by MTT assay; format: functional, cell-based; details: HepG2, 144 h
Summary of the method: (§2)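 HepG-2 and SGC7901 cells; growth inhibition read by MTT method, with 5-fluorouracil as positive control.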

SGC-7901 = assay: Cytotoxicity against human SGC7901 cells after 6 days by MTT assay; format: functional, cell-based; details: SGC-7901, 144 h; summary of the method: as §2
Escherichia coli = assay: Antimicrobial activity against Escherichia coli ATCC 25922 after 24 hrs by serial dilution method; format: functional; details: ATCC 25922, 24 h
Summary of the method: (§3)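 Serial broth dilution in 96-well microtiter plates. Compounds and controls are dissolved in DMSO as stock. Bacteria are grown overnight at 37 °C, then diluted to 10^6 cfu/mL. E. coli and S. aureus are grown in Luria–Bertani broth. P. multocida and E. rhusiopathiae are grown in trypticase soy broth with 10% calf serum. Plates are incubated at 37 °C for 24 h and read at 630 nm.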

Staphylococcus aureus = assay: Antimicrobial activity against Staphylococcus aureus subsp. aureus Rosenbach ATCC 25923 after 24 hrs by serial dilution method; format: functional; details: Rosenbach ATCC 25923, 24 h; summary of the method: as §3
[1] = system: Erysipelothrix rhusiopathiae; assay: Antimicrobial activity against Erysipelothrix rhusiopathiae ATCC 19414 after 24 hrs by serial dilution method; format: functional; details: ATCC 19414, 24 h; summary of the method: as §3
Pasteurella multocida = assay: Antimicrobial activity against Pasteurella multocida subsp. multocida ATCC 43137 after 24 hrs by serial dilution method; format: functional; details: ATCC 43137, 24 h; summary of the method: as §3

COC(=O)[C@]12Oc3cc(C)c(-c4ccc(O)c5c4O[C@@]4(C(=O)OC)C(=C(O)C[C@@H](C)[C@H]4O)C5=O)c(O)c3C(=O)C1=C(O)CC[C@H]2O
IC50 (ACHN): > 50 µM
IC50 (786-0): 46 µM
IC50 (OS-RC-2): > 50 µM
IC50 (HepG2): > 50 µM
IC50 (SGC-7901): > 50 µM
MIC (Escherichia coli): > 100 µg/mL
MIC (Staphylococcus aureus): 50 µg/mL (≈ 78.3 µM)
MIC [1]: 25 µg/mL (≈ 39.1 µM)
MIC (Pasteurella multocida): 13 µg/mL (≈ 20.4 µM)

Cc1cc(O)c2c(c1)C(=O)c1cc(O)cc(O)c1C2=O [EMODIN]
IC50 (HepG2): 1.7 µM
IC50 (SGC-7901): 5.6 µM
MIC (Escherichia coli): > 100 µg/mL
MIC (Staphylococcus aureus): 100 µg/mL (≈ 370 µM)
MIC [1]: > 100 µg/mL
MIC (Pasteurella multocida): > 100 µg/mL

CNC(=O)c1cc(Oc2ccc(NC(=O)Nc3ccc(Cl)c(C(F)(F)F)c3)cc2)ccn1 [SORAFENIB]
IC50 (ACHN): 3.5 µM
IC50 (786-0): 5.3 µM
IC50 (OS-RC-2): 15 µM
